The structures appear in SMILES notation. Bounds are passed on as bounds.

A short description of test [1]: Cytotoxicity against human Hep3B2 cells after 72 hrs by MTS assay. Type of test: functional, cell-based, Hep 3B2. The conditions noted are these: Hep3B. In a few lines:
(§1)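 Triplicate wells seeded at (2–5) × 10^3 cells each, depending on growth rate, and left overnight to attach. Medium was then replaced with medium containing test compound at serial dilutions from 100 mM DMSO stocks, or 0.1% DMSO. Incubation was 72 h at 37 °C in humidified 5% CO2. MTS was added in the dark, with a 90 min read-out incubation at 37 °C.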
(Tetrazolium dyes change colour on reduction, which living cells bring about.)

Test [2] can be described thus: Cytotoxicity against human MGC cells after 72 hrs by MTS assay. Type of test: functional, cell-based. In a few lines: as §1
The nature of test [3]: Cytotoxicity against human CNE1-LMP1 cells after 72 hrs by MTS assay. Type of test: functional, cell-based. To be noted: CNE1-LMP1, 72 h. The procedure, abridged:
as §1

Test [4] has as its system A549. Nature of the test: Cytotoxicity against human A549 cells after 72 hrs by MTS assay. The conditions noted are these: A549, 72 h. Type of test: functional, cell-based. In a few lines: as §1
Test [5] has as its system A-375. Put plainly: Cytotoxicity against human A375 cells after 72 hrs by MTS assay. Type of test: functional, cell-based. To be noted: A-375, 72 h. In a few lines: as §1
Test [6] deals with PANC-1. Nature of the test: Cytotoxicity against human PANC1 cells after 72 hrs by MTS assay. Type of test: functional, cell-based. The conditions noted are these: PANC-1, 72 h. The procedure, abridged:
as §1

A short description of test [7]: Cytotoxicity against human EC109 cells after 72 hrs by MTS assay. Type of test: functional, cell-based. To be noted: ECa-109, 72 h. In a few lines: as §1
For test [8], the system named is MCF7. Put plainly: Cytotoxicity against human MCF7 cells after 72 hrs by MTS assay. Type of test: functional, cell-based. To be noted: MCF7, 72 h. In a few lines:
as §1

Test [9] relates to HaCaT. Nature of the test: Cytotoxicity against human HaCaT cells after 72 hrs by MTS assay. Type of test: functional, cell-based. The procedure, abridged:
as §1

As usually defined, the IC50 is the concentration that gives 50% inhibition. Higher therefore signals lower potency. Turning to `COc1cc(=O)oc2c1[C@H](O[C@@H]1O[C@@H](C)[C@H](C)c3oc(=O)cc(OC)c31)O[C@@H](C)[C@@H]2C` [INFLATIN F], the half-maximal inhibitory concentration (IC50) in test [1] was 57.5 µM; in test [2], > 100 µM; in test [3], > 100 µM; in test [4], > 100 µM; in [5] it was > 100 µM; in test [6] it was > 100 µM. Further, the IC50 in test [7], in [8] and in [9] was > 100 µM in each case.

Consider `COc1cc(=O)oc2c1[C@H](O[C@@H]1O[C@@H](C)[C@@H](C)c3oc(=O)cc(OC)c31)O[C@@H](C)[C@H]2C` [INFLATIN D], for which the 50% inhibitory concentration (IC50) in test [1], in [2], in test [3], in test [4], in test [5] and in test [6] was > 100 µM in each case. In addition, the IC50 in test [7], in test [8] and in test [9] was > 100 µM throughout.

Regarding `CC(=O)OC[C@@]1(O)CC[C@]23C[C@H]1C[C@@H]2CC[C@H]1[C@]2(C)CO[C@H](c4ccc(O)cc4)O[C@@H]2CC[C@@]13C` [INFLATIN B], the half-maximal inhibitory concentration (IC50) is 7.3 µM in [1]; > 100 µM in test [2]; 15 µM in [3]; 25 µM in test [4]; 25.5 µM in [5]; 53.2 µM in [6]. For the same molecule, the IC50 was determined as 70.8 µM in test [7], 75.2 µM in [8] and 55.1 µM in test [9].

For the molecule `CC(=O)O[C@H]1C(=O)[C@@]2(C)[C@H]([C@H](OC(=O)c3ccccc3)[C@]3(O)C[C@H](OC(=O)[C@H](O)[C@@H](NC(=O)c4ccccc4)c4ccccc4)C(C)=C1C3(C)C)[C@]1(OC(C)=O)CO[C@@H]1C[C@@H]2O` [PACLITAXEL], the IC50 in [1] was 1.6e-05 µM; in [2], 0.0064 µM; in test [3] it was 0.0042 µM; in test [4], 0.03 µM; in [5], 0.0089 µM; in test [6], 0.0011 µM. The IC50 in [7] was determined as 0.14 µM; in test [8], 0.014 µM; in [9], 0.024 µM.

Consider `COc1cc(=O)oc2c1[C@H](O[C@@H]1O[C@@H](C)[C@@H](C)c3oc(=O)cc(OC)c31)O[C@@H](C)[C@@H]2C` [INFLATIN E], for which the half-inhibitory concentration (IC50) in test [1], in test [2], in test [3], in test [4], in test [5] and in test [6] was > 100 µM each time. Moreover, the half-maximal inhibitory concentration (IC50) in test [7], in test [8] and in [9] was > 100 µM each time.

For `COc1cc(=O)oc2c1[C@H](O)O[C@@H](C)[C@H]2C` [INFLATIN C], the IC50 in test [1], in test [2], in test [3], in [4], in test [5] and in test [6] was > 100 µM each time. For the same molecule, the 50% inhibitory concentration (IC50) in test [7], in test [8] and in [9] was > 100 µM in each case.

On to `C[C@@]12CO[C@H](c3ccc(O)cc3)O[C@@H]1CC[C@@]1(C)[C@H]2CC[C@H]2C[C@@H]3C[C@@]21CC[C@]3(O)CO` [INFLATIN A], for which the half-inhibitory concentration (IC50) in test [1] worked out at 14.8 µM; in test [2], 54.5 µM; in test [3], 39.1 µM; in test [4], 75.3 µM; in test [5], 47.3 µM; in test [6] it was 19.9 µM. Besides, the IC50 in [7] was 47.1 µM; in [8] it was 33.5 µM; in test [9] it was 49.1 µM.

The record behind these values is ChEMBL document CHEMBL1821668, “Isolation and characterization of aphidicolin and chlamydosporol derivatives from Tolypocladium inflatum” (J Nat Prod, 2011).
